# Results collected from several papers.
# Compare with care: the assays were run in different laboratories.
# Cell line: MCF7
# Read-out: cell growth or viability
SMILES,test,conditions,IC50
COc1ccc(-c2nc3ccccc3[nH]2)cc1OC,MTT,48 h,> 100 µM
CC(C)C[C@H](NC(=O)[C@H](Cc1ccccc1)NC(=O)c1cnccn1)B(O)O,ATP luminescence,,0.0088 µM
C=CCn1c(-c2ccc([N+](=O)[O-])cc2)nc2ccc(C)cc21,MTT,,71.1 µM
O=C1Nc2c(C(F)(F)F)cccc2C1(c1ccc(OC(F)(F)F)cc1)c1c(F)cc(O)cc1F (stereo not shown),resazurin,24 h,0.549 µM
COc1ccc(-c2csc(Nc3ccc4c(O)ncnc4c3)n2)cc1,MTT,,9.75 µM
COc1cccc2c1C(=O)c1c(O)c3c(c(O)c1C2=O)C[C@@](O)(C(=O)CO)C[C@@H]3O[C@H]1C[C@H](N)[C@H](O)[C@H](C)O1,MTT,48 h,0.964 µg/mL
FC(F)(F)c1cccc(Nc2ncnc3ccc(NCc4ccccc4)cc23)c1,MTT,24 h,6.83 µM
COC(=O)c1ccc(-n2nc(SC)nc2N)cc1,MTT,,23.4 µM
Oc1ccc(-c2csc(Nc3ccc4c(O)ncnc4c3)n2)cc1,MTT,,7.43 µM
O=[N+]([O-])c1ccc(-c2nc3ccccc3[nH]2)cc1,MTT,48 h,27.2 µM
CS(=O)(=O)c1ccc(-n2cc(C=N/N=c3\[nH]c(-c4ccc(Br)cc4)cs3)c(-c3ccc([N+](=O)[O-])cc3)n2)cc1,MTT,48 h,19.9 µM
CC/C(=C(/c1ccc(OCCNC)cc1)c1ccc(B2OC(C)(C)C(C)(C)O2)cc1)c1ccccc1,,5 days,0.708 µM
CSc1nc(N)n(-c2ccc(C(=O)O)cc2)n1,MTT,,32.9 µM
FC(F)(F)c1cccc(Nc2ncnc3ccc(Nc4ccccc4)cc23)c1,MTT,24 h,11.4 µM
O=S(=O)(NN=Cc1cn(CCN2CCOCC2)c2ccccc12)c1cccc2ncccc12,MTT,48 h,79.1 µM
C#Cc1cccc(Nc2ncnc3cc(OCCOC)c(OCCOC)cc23)c1,MTT,,3.16 µM
O=S(=O)(NN=Cc1cn(CCN2CCOCC2)c2ccccc12)c1ccc(F)cc1,MTT,48 h,32.6 µM
O=C(N/N=C/CN1CCOCC1)Nc1cc2c(Nc3ccc(F)c(Cl)c3)ncnc2cc1O[C@H]1CCOC1,MTT,72 h,1.08 µM
CC(C)Cc1ccc(-c2nn(-c3ccc(S(C)(=O)=O)cc3)cc2/C=N/N=c2\[nH]c(-c3ccc([N+](=O)[O-])cc3)cs2)cc1,MTT,48 h,2.85 µM
COc1ccc(C(=O)O[C@@H]2CN3Cc4c(cc5c(c4OC)OCO5)[C@@]24C=C[C@H](OC)C[C@@H]34)cc1OC,WST-1,,4.9 µM
Cc1ccc2nc(-c3ccc(F)cc3)[nH]c2c1,MTT,48 h,38.6 µM
O=C(N/N=C/c1cccn1CCCN1CCCC1)Nc1cc2c(Nc3ccc(F)c(Cl)c3)ncnc2cc1O[C@H]1CCOC1,MTT,72 h,2.41 µM
O=C(NC(=S)N1CCCC1)c1ccc2ccccc2c1,,48 h,3.62 µM
COc1cc2ncnc(Nc3ccc(F)c(Cl)c3)c2cc1NC(=O)N/N=C/CN(C)C,MTT,72 h,5.38 µM
Cc1ccc2nc(-c3ccc(F)cc3)n(Cc3ccccc3)c2c1,MTT,,43.1 µM
Clc1ccc(C[n+]2cn(CCc3ccccc3)c3ccccc32)cc1,MTT,72 h,13 µM
Cc1ccc2nc(-c3ccc(Cl)cc3)n(Cc3ccccc3)c2c1,MTT,,5.66 µM
CN1CCN(CCn2cccc2/C=N/NC(=O)Nc2cc3c(Nc4ccc(F)c(Cl)c4)ncnc3cc2O[C@H]2CCOC2)CC1,MTT,72 h,2.42 µM
O=C1C[C@@H](c2ccc(O)cc2)Oc2cc(O)cc(O)c21,MTT,48 h,4.75 µM
Cc1ccc2nc(-c3ccc(Cl)c(Cl)c3)n(Cc3ccccc3)c2c1,MTT,,80.5 µM
Oc1c(I)cc(I)c2cccnc12,MTT,48 h,75.1 µM
COc1cccc2c1C(=O)c1c(O)c3c(c(O)c1C2=O)C[C@@](O)(C(=O)CO)C[C@@H]3O[C@H]1C[C@H](N)[C@H](O)[C@H](C)O1,,48 h,1.2 µM
COc1cc(/C=C/C(=O)c2ccc(NC(=O)c3ccccc3CN3C(=O)c4ccccc4C3=O)cc2)cc(OC)c1OC,MTT,72 h,1.88 µM
Cc1ccc2c(Cl)cc(Cl)c(O)c2n1,MTT,48 h,> 100 µM
COc1cccc2c1C(=O)c1c(O)c3c(c(O)c1C2=O)C[C@@](O)(C(=O)CO)C[C@@H]3O[C@H]1C[C@H](N)[C@H](O)[C@H](C)O1,MTT,,3.39 µM
Nc1ncnc2c1ncn2[C@@H]1O[C@H](CO)[C@@H](O)[C@H]1O,WST-1,48 h,48.3 µM
CCN(CC)C(=S)NC(=O)c1ccc2ccccc2c1,,48 h,4.72 µM
CN1CCN(C/C=N/NC(=O)Nc2cc3c(Nc4ccc(F)c(Cl)c4)ncnc3cc2O[C@H]2CCOC2)CC1,MTT,72 h,2.04 µM
CS(=O)(=O)c1nc(N)n(-c2ccc(C(=O)O)cc2)n1,MTT,,21.9 µM
O=C(Nc1nnnn1C1CCCCC1)c1ccc2ccccc2c1,,48 h,2.38 µM
Clc1ccc(-c2nc3ccccc3[nH]2)cc1,MTT,48 h,67.1 µM
COc1nc(OCc2cccc(-c3ccccc3)c2C)ccc1CNCCNC(C)=O,MTT,,6.2 µM
CCN(CC)CCn1cccc1/C=N/NC(=O)Nc1cc2c(Nc3ccc(F)c(Cl)c3)ncnc2cc1OC,MTT,72 h,0.57 µM
FC(F)(F)c1cccc(Nc2ncnc3ccc(-c4ccc(CN5CCOCC5)cc4)cc23)c1,MTT,24 h,4.05 µM
COc1cc(CNCC2CCNCC2)ccc1OCc1cccc(C)c1,MTT,72 h,> 100 µM
O=c1cc(CO)occ1[O-].[Cl-].[W+4].c1cc[cH-]c1.c1cc[cH-]c1,MTT,,590 µM
O=C1NC(c2ccccc2)(c2ccccc2)C(=O)N1Cc1cn(-c2c3ccccc3nc3ccccc23)nn1,MTT,,42.7 µM
O=C(N/N=C/c1cccn1CCCN1CCOCC1)Nc1cc2c(Nc3ccc(F)c(Cl)c3)ncnc2cc1O[C@H]1CCOC1,MTT,72 h,5.57 µM
CC(=O)O[C@H]1C(=O)[C@@]2(C)[C@H]([C@H](OC(=O)c3ccccc3)[C@]3(O)C[C@H](OC(=O)[C@H](O)[C@@H](NC(=O)c4ccccc4)c4ccccc4)C(C)=C1C3(C)C)[C@]1(OC(C)=O)CO[C@@H]1C[C@@H]2O,MTT,48 h,0.006 µM
